Results taken from ChEMBL document CHEMBL1148284, “Antagonist analogue of 6-[3'-(1-adamantyl)-4'-hydroxyphenyl]-2-naphthalenecarboxylic acid (AHPN) family of apoptosis inducers that effectively blocks AHPN-induced apoptosis but not cell-cycle arrest” (2004).
Calls of active or inactive are those of the source. The rule behind the calls is not given here.

How the values were obtained:
MDA-MB-231 [1] = assay: Induction of apoptosis in MDA-MB-231 breast cancer cells after 96 hr at 0.5E-6M; type: functional, Homo sapiens
How it was run: (§1)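 Cells exposed to agonist in medium with 0.1% Me2SO vehicle: HL-60R for 24 h, MDA-MB-231 for 96 h. Cells fixed and stained with acridine orange; apoptotic nuclei scored by nuclear fragmentation in 200-cell fields. Percent apoptosis is the average of triplicates.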

MDA-MB-231 [2] = assay: Induction of apoptosis in MDA-MB-231 breast cancer cells after 96 hr at 1E-6M; type: functional, Homo sapiens; how it was run: as §1
NCI-H460 [3] = assay: Inhibition of H460 cell proliferation after 144 hr treatment at 0.1E-6M; type: functional, Homo sapiens
How it was run: (§2)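 H460 lung cancer cells grown in RPMI 1640 with 10% FCS and treated 144 h (0.1% Me2SO vehicle). Nuclei stained with DAPI and scored under fluorescence microscopy. Value is the average of triplicates.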

HL-60 [4] = assay: Induction of apoptosis in HL60R leukemia cells after 24 hr r treatment at 1E-6M; type: functional, Homo sapiens; how it was run: as §1
[5] = target: T1, Retinoic acid receptor alpha (Homo sapiens) (UniProt P10276); assay: Transcriptional activation in CV-1 cells expressing RAR alpha at 1E-6M; type: functional, cell-based; conditions: Cercopithecidae
T1 sequence (whole entry): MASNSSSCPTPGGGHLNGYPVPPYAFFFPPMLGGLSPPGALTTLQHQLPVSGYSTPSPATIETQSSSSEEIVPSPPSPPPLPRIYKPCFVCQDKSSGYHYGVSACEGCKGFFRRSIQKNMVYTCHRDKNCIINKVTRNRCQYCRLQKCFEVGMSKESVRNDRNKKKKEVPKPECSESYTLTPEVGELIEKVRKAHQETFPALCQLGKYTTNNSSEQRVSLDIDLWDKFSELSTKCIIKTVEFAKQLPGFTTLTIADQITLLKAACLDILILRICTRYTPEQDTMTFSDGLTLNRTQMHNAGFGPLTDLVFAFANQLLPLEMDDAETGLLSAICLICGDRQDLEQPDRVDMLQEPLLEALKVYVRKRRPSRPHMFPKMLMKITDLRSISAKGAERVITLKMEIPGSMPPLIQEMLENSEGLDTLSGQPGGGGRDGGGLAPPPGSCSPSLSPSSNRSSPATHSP
How it was run: (§3)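 CV-1 cells in DMEM with 10% FCS, calcium-precipitate transfected with (TREpal)2-tk-CAT plus RAR expression vector and β-gal vector. After 20 h, switched to 5% charcoal-stripped FCS and treated 24 h. CAT activity normalized to β-gal and expressed relative to 1.0 × 10^-6 M trans-RA as 100%.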

[6] = target: T2, Retinoic acid receptor gamma (Homo sapiens) (UniProt P13631); assay: Transcriptional activation in CV-1 cells expressing RAR gamma at 1E-6M; type: functional, cell-based; conditions: Cercopithecidae; how it was run: as §3
T2 sequence (whole entry): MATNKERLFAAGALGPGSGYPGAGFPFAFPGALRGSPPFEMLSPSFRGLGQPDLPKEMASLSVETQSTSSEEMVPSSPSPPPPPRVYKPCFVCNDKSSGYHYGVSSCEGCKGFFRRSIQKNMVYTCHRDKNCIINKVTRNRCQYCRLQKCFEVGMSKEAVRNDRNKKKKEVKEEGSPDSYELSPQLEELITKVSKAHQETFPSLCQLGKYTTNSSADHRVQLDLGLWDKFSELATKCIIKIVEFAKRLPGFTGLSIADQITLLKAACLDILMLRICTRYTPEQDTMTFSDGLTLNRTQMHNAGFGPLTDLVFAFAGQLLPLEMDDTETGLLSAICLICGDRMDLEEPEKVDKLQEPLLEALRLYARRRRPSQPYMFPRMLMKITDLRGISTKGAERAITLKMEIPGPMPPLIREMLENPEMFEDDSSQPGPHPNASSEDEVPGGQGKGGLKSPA

[7] = target: T3, Retinoic acid receptor beta (Homo sapiens) (UniProt P10826); assay: Transcriptional activation in CV-1 cells expressing RAR beta at 1E-6M; type: functional, cell-based; conditions: Cercopithecidae
T3 sequence (whole entry): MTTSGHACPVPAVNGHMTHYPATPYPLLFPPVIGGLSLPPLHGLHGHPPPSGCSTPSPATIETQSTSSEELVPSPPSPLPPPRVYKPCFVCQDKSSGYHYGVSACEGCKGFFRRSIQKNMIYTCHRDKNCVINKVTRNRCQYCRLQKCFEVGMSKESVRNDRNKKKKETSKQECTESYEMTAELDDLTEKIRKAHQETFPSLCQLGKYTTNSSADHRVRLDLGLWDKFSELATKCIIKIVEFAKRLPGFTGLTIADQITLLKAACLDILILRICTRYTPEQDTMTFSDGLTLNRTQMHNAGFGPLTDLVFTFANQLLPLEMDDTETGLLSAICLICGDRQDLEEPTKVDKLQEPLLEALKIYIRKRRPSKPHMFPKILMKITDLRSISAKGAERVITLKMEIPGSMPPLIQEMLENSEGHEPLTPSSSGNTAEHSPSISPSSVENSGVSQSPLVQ

NCI-H460 [8] = assay: Inhibition of H460 cell proliferation after 144 hr treatment at 1E-6M; type: functional, Homo sapiens; how it was run: as §2
HL-60 [9] = assay: Induction of apoptosis in HL60R leukemia cells after 24 hr r treatment at 0.1E-6M; type: functional, Homo sapiens; how it was run: as §1
MCF7 = assay: Inhibition of MCF-7 cell proliferation at 1E-7M; Inhibitory activity; type: functional, cell-based; conditions: Homo sapiens
BT-20 = assay: Inhibition of BT-20 breast cancer cell proliferation at 1E-7 M; Inhibitory activity; type: functional, cell-based; conditions: Homo sapiens
LNCaP = assay: Suppression of LNCaP prostate cancer cell apoptosis induced by 1E-6M 5-Cl-AHPN; From 31% to 15%; type: functional, Homo sapiens
How it was run: (§4)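 H460 and LNCaP cells (RPMI 1640, 10% FCS) treated 36 h with 1.0 × 10^-6 M inducer alone or with 1.0 × 10^-6 M antagonist. Cells trypsinized, fixed in 3.7% paraformaldehyde, stained with DAPI (50 µg/mL), and apoptotic nuclear morphology scored by fluorescence microscopy. Apoptosis = apoptotic/total cells × 100.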

NCI-H460 [10] = assay: Suppression of H460 lung cancer cell apoptosis induced by 1E-6M 5-Cl-AHPN; From 34% to 9%; type: functional, Homo sapiens; how it was run: as §4
[11] = target: T4, Retinoic acid receptor RXR-alpha (Homo sapiens) (UniProt P19793); assay: Displacement of [3H]9-cis-RA from Retinoic acid receptor RXR-alpha LBD
T4 sequence (whole entry): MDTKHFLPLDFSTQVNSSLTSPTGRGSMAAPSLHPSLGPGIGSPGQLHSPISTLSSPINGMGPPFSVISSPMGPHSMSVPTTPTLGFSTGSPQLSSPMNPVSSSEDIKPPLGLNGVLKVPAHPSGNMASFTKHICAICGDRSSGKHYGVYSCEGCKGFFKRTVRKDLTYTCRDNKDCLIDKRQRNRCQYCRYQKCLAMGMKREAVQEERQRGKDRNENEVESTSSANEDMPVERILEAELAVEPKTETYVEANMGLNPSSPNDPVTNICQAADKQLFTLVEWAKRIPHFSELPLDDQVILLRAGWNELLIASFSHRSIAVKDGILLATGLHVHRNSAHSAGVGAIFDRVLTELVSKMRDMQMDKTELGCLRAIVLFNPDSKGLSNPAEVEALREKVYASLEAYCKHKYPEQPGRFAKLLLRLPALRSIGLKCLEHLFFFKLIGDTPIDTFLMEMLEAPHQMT
How it was run: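 Bacterially expressed receptor LBDs (RARs as GST fusions, RXRα as His6 fusion; about 1.0 × 10^-8 M) incubated with 1.0 × 10^-9 M [11,12-3H2]9-cis-RA (43 Ci/mmol), with or without 1.0 × 10^-9 M unlabeled competitor. Bound and free radioligand separated by Sephadex G-50 gel filtration; mean ± SEM of three independent experiments.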

MDA-MB-468 = assay: Inhibition of MDA-MB-468 cell proliferation at 0.5E-6M; Inhibitory activity; type: functional, cell-based; conditions: Homo sapiens
How it was run: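 MDA-MB-468 cells (1.0 × 10^5) seeded in DMEM/F12 with 5% FBS; after 24 h, 0.5 × 10^-6 M agent added, with or without 2.0 × 10^-6 M antagonist. Incubated 72 h, then proliferation read by colorimetric assay relative to the agent-alone control. Triplicates, 0.1% Me2SO.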

| SMILES | Apoptosis (MDA-MB-231 [1]) | Apoptosis (MDA-MB-231 [2]) | Inhibition (NCI-H460 [3]) | Apoptosis (HL-60 [4]) | Transcriptional activation [5] | Transcriptional activation [6] | Transcriptional activation [7] | Inhibition (NCI-H460 [8]) | Apoptosis (HL-60 [9]) | inhibition (MCF7) | inhibition (BT-20) | Suppression (LNCaP) | Suppression (NCI-H460 [10]) | Displacement [11] | inhibition (MDA-MB-468) |
| --- | --- | --- | --- | --- | --- | --- | --- | --- | --- | --- | --- | --- | --- | --- | --- |
| O=C(O)c1ccc2cc(-c3ccc(O)c(C45CC6CC(CC(C6)C4)C5)c3)ccc2c1 [O-DEMETHYLATED ADAPALENE] | 26% | 46% | 20% | 98% | 21% | 88% | 78% | 80% | 78% |  |  |  |  |  |  |
| Cc1c(-c2ccc(O)c(C34CC5CC(CC(C5)C3)C4)c2)ccc2cc(C(=O)O)ccc12 | 14% |  |  | 70% |  |  |  |  | 29% | Inhibitory activity | Inhibitory activity |  |  |  |  |
| CC(=O)NCCCOc1cc(/C=C/C(=O)O)ccc1-c1ccc(O)c(C23CC4CC(CC(C4)C2)C3)c1 | 0% | 1% |  | 0% |  |  |  |  | 0% |  |  | 15% | 9% |  |  |
| O=C(O)/C=C/c1ccc(-c2ccc(O)c(C34CC5CC(CC(C5)C3)C4)c2)cc1 [ADAROTENE] | 53% | 58% |  | 98% | 8% | 103% | 85% |  | 90% |  |  |  |  |  |  |
| O=C(O)/C=C/c1ccc(-c2ccc(O)c(C34CC5CC(CC(C5)C3)C4)c2)c(Cl)c1 | 31% | 43% |  | 94% |  |  |  |  | 51% |  |  |  |  | 16% | Active |
| O=C(O)c1ccc2c(Cl)c(-c3ccc(O)c(C45CC6CC(CC(C6)C4)C5)c3)ccc2c1 | 21% | 41% | 56% | 94% |  |  |  | 71% | 62% |  |  |  |  |  |  |
| CCOc1cc(/C=C/C(=O)O)ccc1-c1ccc(O)c(C23CC4CC(CC(C4)C2)C3)c1 |  |  | 14% | 29% |  |  |  | 52% | 0% |  |  |  |  |  |  |
| Cc1cc(/C=C/C(=O)O)ccc1-c1ccc(O)c(C23CC4CC(CC(C4)C2)C3)c1 | 5% | 30% |  | 95% |  |  |  |  | 10% |  |  |  |  |  |  |
